Test results published in ChEMBL document CHEMBL4425092, “ent-Labdane Diterpenoids from the Aerial Parts of Eupatorium obtusissmum” (2016).

Legend:
Format in all cases: functional
HeLa = test: Antiproliferative activity against human HeLa cells after 48 hrs by sulforhodamine B assay
In short: (§1)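 Cells seeded at 2500 per well and treated from day 1 after plating for 48 h, in triplicate, at dilutions over 0.001–100 μM. Stocks were made in DMSO at 400× the top final concentration, and vehicle controls received 0.25% v/v DMSO. Cells were fixed with ice-cold TCA for 60 min at 4 °C, then stained with SRB. OD was read at 530 nm, corrected for medium-only background, and GI50 was calculated by NCI formulas.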

HBL-100 = test: Antiproliferative activity against human HBL100 cells after 48 hrs by sulforhodamine B assay; settings: HBL-100, 48 h; in short: as §1
A549 = test: Antiproliferative activity against human A549 cells after 48 hrs by sulforhodamine B assay; settings: A549, 48 h; in short: as §1
SW1573 = test: Antiproliferative activity against human SW1573 cells after 48 hrs by sulforhodamine B assay; settings: SW1573, 48 h
In short: (§2)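 Plating was at 5000 cells per well, with 48 h drug exposure starting on day 1, in triplicate, at dilutions spanning 0.001–100 μM. DMSO stocks were 400× the top final concentration, and vehicle controls received 0.25% v/v DMSO. Cells were fixed with cold TCA for 60 min at 4 °C, and growth was measured by SRB. Absorbance at 530 nm was corrected for medium-only blank wells, and GI50 was derived by NCI formulas.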

T47D = test: Antiproliferative activity against human T47D cells after 48 hrs by sulforhodamine B assay; in short: as §2
WiDr = test: Antiproliferative activity against human WiDr cells after 48 hrs by sulforhodamine B assay; in short: as §2

| SMILES | GI50 (HeLa) | GI50 (HBL-100) | GI50 (A549) | GI50 (SW1573) | GI50 (T47D) | GI50 (WiDr) |
| --- | --- | --- | --- | --- | --- | --- |
| C=C1CC[C@@H]2C(C)(C)[C@@H](O)CC[C@@]2(C)[C@@H]1C[C@H]1OC(=O)C=C1C | 62 µM | > 100 µM | 44 µM | > 100 µM | > 100 µM | > 100 µM |
| C=C1[C@@H](OC(C)=O)C[C@@H]2C(C)(C)[C@@H](O)CC[C@@]2(C)[C@@H]1C[C@H]1OC(=O)C=C1C | 19 µM | 35 µM | 23 µM | 57 µM | 24 µM | 32 µM |
| CC1=CC(=O)O[C@@H]1C[C@@H]1[C@@H](C)C(=O)C[C@@H]2C(C)(C)[C@H](O)CC[C@@]12C | > 100 µM | > 100 µM | > 100 µM | > 100 µM | > 100 µM | > 100 µM |
| COc1cc([C@@H]2c3cc4c(cc3[C@@H](O[C@@H]3O[C@@H]5CO[C@@H](C)O[C@H]5[C@H](O)[C@H]3O)[C@H]3COC(=O)[C@H]23)OCO4)cc(OC)c1O [ETOPOSIDE] | 3 µM | 2.3 µM | 0.7 µM | 15 µM | 22 µM | 23 µM |
| C=C1CC[C@@H]2C(C)(C)[C@H](O)CC[C@@]2(C)[C@@H]1C[C@H]1OC(=O)C=C1C | 62 µM | > 100 µM | 59 µM | > 100 µM | > 100 µM | > 100 µM |
| CC1=CC(=O)O[C@@H]1C[C@@H]1[C@@H](C)C(=O)C[C@@H]2C(C)(C)[C@@H](O)CC[C@@]12C | > 100 µM | > 100 µM | > 100 µM | > 100 µM | > 100 µM | > 100 µM |
| CC1=CC(=O)O[C@H]1C[C@@H]1[C@@H](C)C(=O)C[C@@H]2C(C)(C)[C@@H](O)CC[C@@]12C | > 100 µM | > 100 µM | > 100 µM | > 100 µM | > 100 µM | > 100 µM |
